From ChEMBL document CHEMBL2407079, “Potent DGAT1 Inhibitors in the Benzimidazole Class with a Pyridyl-oxy-cyclohexanecarboxylic Acid Moiety” (ACS Med Chem Lett, 2013)
The source made the active and inactive calls. The calls are words filed in the database; no cut-off is given here.

Legend:
Mus musculus = experiment: Reduction in triglyceride excursion in mouse at 3 mg/kg, po by lipid tolerance test; assay type: functional; design: scale not given: the % may be the effect or the level left
Canis familiaris [1] = experiment: Reduction in triglyceride excursion in dog at 3 mg/kg, po administered 1 hr prior lipid-challenge measured up to 24 hrs by lipid tolerance test; assay type: functional, organism-based; design: dose 3 mg/kg; conditions: Canis lupus familiaris
Summary of the method: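 Dog lipid tolerance test. Oral dose of 3 mg/kg in 0.5% methyl cellulose; lipid challenge 1 h after dosing; triglyceride excursion compared with a vehicle group over time; plasma drug levels sampled from 0 to 24 h.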

[2] = Cmax in Sprague-Dawley rat at 10 mg/kg, po; assay type: ADME, organism-based; design: dose 10 mg/kg, route oral; conditions: in vivo
Summary of the method: (§1)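 Sprague–Dawley rats; oral 10 mg/kg given as a solid dispersion formulation, with the iv arm at 1 mg/kg in EtOH/PEG400/water (10:50:40). Plasma exposure measured for the parent and for the epimer metabolite.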

[3] = Cmax in beagle dog at 2 mg/kg, po; assay type: ADME, organism-based, Canis lupus familiaris; design: dose 2 mg/kg, route oral; conditions: in vivo
Summary of the method: (§2)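 Beagles; iv 0.55 mg/kg as a solution in EtOH/PEG400/water (10:50:40), and oral 2 mg/kg as a solution in 0.5% methylcellulose. Plasma measured for the parent and the epimer metabolite.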

[4] = AUC in Sprague-Dawley rat at 10 mg/kg, po; assay type: ADME, organism-based; design: dose 10 mg/kg, route oral; conditions: plasma; summary of the method: as §1
[5] = Half life in rhesus monkey at 1 mg/kg, iv; assay type: ADME, organism-based, Macaca mulatta; design: dose 1 mg/kg, route intravenous; conditions: in vivo
Summary of the method: (§3)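 Rhesus monkeys; iv 1 mg/kg as a solution in EtOH/PEG400/water (10:50:40), and oral 2 mg/kg as a solution in 0.5% methylcellulose. Plasma measured for the parent and the epimer metabolite.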

[6] = Bioavailability in Sprague-Dawley rat at 1 mg/kg, iv; assay type: ADME, organism-based; conditions: in vivo
Summary of the method: (§4)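 Sprague–Dawley rats; intravenous dose of 1 mg/kg given as a solution in EtOH/PEG400/water (10:50:40).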

[7] = Clearance in Sprague-Dawley rat at 1 mg/kg, iv; assay type: ADME, organism-based; design: dose 1 mg/kg, route intravenous; conditions: in vivo; summary of the method: as §4
[8] = Cmax in rhesus monkey at 2 mg/kg, po; assay type: ADME, organism-based, Macaca mulatta; design: dose 2 mg/kg, route oral; conditions: in vivo; summary of the method: as §3
[9] = Tmax in Sprague-Dawley rat at 10 mg/kg, po; assay type: ADME, organism-based; design: dose 10 mg/kg, route oral; conditions: in vivo; summary of the method: as §1
[10] = target: T1, Diacylglycerol O-acyltransferase 1 (Homo sapiens, UniProt O75907); experiment: Inhibition of human DGAT1
T1 sequence (O75907 whole entry): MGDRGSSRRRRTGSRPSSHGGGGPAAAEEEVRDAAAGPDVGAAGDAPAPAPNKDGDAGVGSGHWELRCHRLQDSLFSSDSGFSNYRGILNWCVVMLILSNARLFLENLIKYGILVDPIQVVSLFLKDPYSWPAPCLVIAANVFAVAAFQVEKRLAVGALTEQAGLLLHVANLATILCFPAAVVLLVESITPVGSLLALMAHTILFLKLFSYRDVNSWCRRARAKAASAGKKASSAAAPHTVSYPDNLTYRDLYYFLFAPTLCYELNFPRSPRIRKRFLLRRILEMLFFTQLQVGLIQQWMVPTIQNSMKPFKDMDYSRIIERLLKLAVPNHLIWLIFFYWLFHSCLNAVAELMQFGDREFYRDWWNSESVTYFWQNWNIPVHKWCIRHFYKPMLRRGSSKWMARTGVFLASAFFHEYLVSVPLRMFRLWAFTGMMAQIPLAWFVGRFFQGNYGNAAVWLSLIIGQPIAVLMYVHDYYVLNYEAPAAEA

[11] = Volume of distribution at steady state in Sprague-Dawley rat at 1 mg/kg, iv; assay type: ADME, organism-based; design: dose 1 mg/kg, route intravenous; conditions: in vivo, read-out: Vdss; summary of the method: as §4
[12] = target: T2, Diacylglycerol O-acyltransferase 1 (Mus musculus, UniProt Q9Z2A7); experiment: Inhibition of mouse DGAT1
T2 sequence (Q9Z2A7 whole entry): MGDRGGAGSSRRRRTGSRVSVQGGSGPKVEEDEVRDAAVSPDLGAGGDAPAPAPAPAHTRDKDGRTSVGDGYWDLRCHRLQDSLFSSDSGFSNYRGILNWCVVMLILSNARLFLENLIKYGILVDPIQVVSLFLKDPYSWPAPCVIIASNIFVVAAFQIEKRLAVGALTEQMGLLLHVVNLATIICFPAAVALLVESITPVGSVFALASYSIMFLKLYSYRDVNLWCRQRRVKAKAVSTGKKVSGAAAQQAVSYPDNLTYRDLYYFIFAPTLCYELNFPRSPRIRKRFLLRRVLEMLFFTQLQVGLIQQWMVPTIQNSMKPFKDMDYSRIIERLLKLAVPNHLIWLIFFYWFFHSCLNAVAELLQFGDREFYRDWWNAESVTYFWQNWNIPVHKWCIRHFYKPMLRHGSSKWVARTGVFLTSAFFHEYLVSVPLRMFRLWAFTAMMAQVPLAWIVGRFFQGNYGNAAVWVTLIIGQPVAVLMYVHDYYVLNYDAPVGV

Canis familiaris [13] = experiment: AUC in beagle dog assessed as trans-4-(5-(5-fluoro-1H-benzo[d]imidazol-2-yl)-2,3'-bipyridin-6'-yloxy)cyclohexanecarboxylic acid at 2 mg/kg, po; assay type: ADME, organism-based, Canis lupus familiaris, Plasma; design: dose 2 mg/kg, route oral; conditions: in vivo; summary of the method: as §2
[14] = Volume of distribution at steady state in beagle dog at 0.55 mg/kg, iv; assay type: ADME, organism-based, Canis lupus familiaris; design: dose 0.55 mg/kg, route intravenous; conditions: in vivo, read-out: Vdss; summary of the method: as §2
[15] = Volume of distribution at steady state in rhesus monkey at 1 mg/kg, iv; assay type: ADME, organism-based, Macaca mulatta; design: dose 1 mg/kg, route intravenous; conditions: in vivo, read-out: Vdss; summary of the method: as §3
[16] = Clearance in beagle dog at 0.55 mg/kg, iv; assay type: ADME, organism-based, Canis lupus familiaris; design: dose 0.55 mg/kg, route intravenous; conditions: in vivo; summary of the method: as §2
[17] = AUC in rhesus monkey at 2 mg/kg, po; assay type: ADME, organism-based, Macaca mulatta; design: dose 2 mg/kg, route oral; conditions: plasma; summary of the method: as §3
[18] = Half life in beagle dog at 0.55 mg/kg, iv; assay type: ADME, organism-based, Canis lupus familiaris; design: dose 0.55 mg/kg, route intravenous; conditions: in vivo; summary of the method: as §2
[19] = Half life in Sprague-Dawley rat at 1 mg/kg, iv; assay type: ADME, organism-based; design: dose 1 mg/kg, route intravenous; conditions: in vivo; summary of the method: as §4
[20] = Clearance in rhesus monkey at 1 mg/kg, iv; assay type: ADME, organism-based, Macaca mulatta; design: dose 1 mg/kg, route intravenous; conditions: in vivo; summary of the method: as §3
Rattus norvegicus = experiment: AUC in Sprague-Dawley rat assessed as trans-4-(5-(5-fluoro-1H-benzo[d]imidazol-2-yl)-2,3'-bipyridin-6'-yloxy)cyclohexanecarboxylic acid at 10 mg/kg, po; assay type: ADME, organism-based, Plasma; design: dose 10 mg/kg, route oral; conditions: in vivo; summary of the method: as §1
[21] = Tmax in rhesus monkey at 2 mg/kg, po; assay type: ADME, organism-based, Macaca mulatta; design: dose 2 mg/kg, route oral; conditions: in vivo; summary of the method: as §3
[22] = Bioavailability in rhesus monkey at 1 mg/kg, iv; assay type: ADME, organism-based, Macaca mulatta; conditions: in vivo; summary of the method: as §3
[23] = AUC in beagle dog at 2 mg/kg, po; assay type: ADME, organism-based, Canis lupus familiaris; design: dose 2 mg/kg, route oral; conditions: plasma; summary of the method: as §2
Rhesus monkey = experiment: AUC in rhesus monkey assessed as trans-4-(5-(5-fluoro-1H-benzo[d]imidazol-2-yl)-2,3'-bipyridin-6'-yloxy)cyclohexanecarboxylic acid at 2 mg/kg, po; assay type: ADME, organism-based, Macaca mulatta, Plasma; design: dose 2 mg/kg, route oral; conditions: in vivo; summary of the method: as §3
[24] = Tmax in beagle dog at 2 mg/kg, po; assay type: ADME, organism-based, Canis lupus familiaris; design: dose 2 mg/kg, route oral; conditions: in vivo; summary of the method: as §2
[25] = Bioavailability in beagle dog at 0.55 mg/kg, iv; assay type: ADME, organism-based, Canis lupus familiaris; conditions: in vivo; summary of the method: as §2
[26] = Lipophilicity, log D of the compound by HPLC analysis; assay type: physicochemical

## O=C(O)[C@H]1CC[C@@H](Oc2ccc(-c3ccc(-c4nc5cc(F)ccc5[nH]4)cn3)cn2)CC1
Mus musculus
  Activity: 72%
Canis familiaris [1]
  Activity: Active

## O=C(O)[C@H]1CC[C@@H](Oc2ccc(-c3ccc(-c4nc5ccc(F)cc5[nH]4)cn3)cn2)CC1
[2]
  Cmax: 60 nM
[3]
  Cmax: 60 nM
[4]
  AUC: 0.25 µM·h
[5]
  half-life: 2 h
[6]
  bioavailability: 2%
[7]
  clearance: 31.8 mL/min/kg
[8]
  Cmax: 10 nM
[9]
  Tmax: 2 h
[10]
  IC50: 2 nM
[11]
  Vd: 2.18 L/kg
[12]
  IC50: 3.4 nM
Canis familiaris [13]
  AUC: 0.06 µM·h
[14]
  Vd: 0.63 L/kg
[15]
  Vd: 0.37 L/kg
[16]
  clearance: 32.3 mL/min/kg
[17]
  AUC: 0.2 µM·h
[18]
  half-life: 0.82 h
[19]
  half-life: 1.69 h
[20]
  clearance: 12.4 mL/min/kg
Rattus norvegicus
  AUC: 2.47 µM·h
[21]
  Tmax: 8 h
[22]
  bioavailability: 3%
[23]
  AUC: 0.05 µM·h
Rhesus monkey
  AUC: 0.56 µM·h
[24]
  Tmax: 0.25 h
[25]
  bioavailability: 2%
[26]
  logD: 1.02

## N#Cc1ccc2nc(-c3ccc(-c4ccc(O[C@H]5CC[C@H](C(=O)O)CC5)nc4)nc3)[nH]c2c1
[10]
  IC50: 6 nM
[12]
  IC50: 96 nM

## O=C(O)[C@H]1CC[C@H](Oc2ccc(-c3ccc(-c4nc5cc(F)c(F)cc5[nH]4)cn3)cn2)CC1
[10]
  IC50: 1.3 nM
[12]
  IC50: 4.3 nM

## O=C(O)[C@H]1CC[C@H](Oc2ccc(-c3ccc(-c4nc5ccccc5[nH]4)cn3)cn2)CC1
[10]
  IC50: 5.3 nM
[12]
  IC50: 12 nM
